Data published in ChEMBL document CHEMBL2311348, “The extremo-α-carbonic anhydrase (CA) from Sulfurihydrogenibium azorense, the fastest CA known, is highly activated by amino acids and amines” (Bioorg Med Chem Lett, 2013).

Columns and labels:
[1] = tested on: Sulfurihydrogenibium yellowstonense; assay: Activation of Sulfurihydrogenibium yellowstonense recombinant CA by stopped flow CO2 hydrase method
[2] = tested on: Sulfurihydrogenibium azorense; assay: Activation of Sulfurihydrogenibium azorense recombinant alpha carbonic anhydrase by stopped flow CO2 hydrase method
Outline: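 Full-length recombinant enzyme in a stopped-flow CO2 hydration assay at 25 °C: 0.2 mM phenol red read at its absorbance maximum, 10 mM Hepes pH 7.5, 0.1 M NaClO4, 10 s traces, CO2 1.7–17 mM. Activators were diluted from 10 mM water stocks down to 0.001 µM and preincubated with enzyme for 15 min at room temperature. Uncatalyzed rates were subtracted. kcat was measured at 10 µM activator. KA came from a steady-state equation, mean of ≥3 determinations.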

Row | SMILES | KA [1] [µM] | KA [2] [µM]
1 | N[C@H](Cc1ccc(O)cc1)C(=O)O | 0.83 | 0.11
2 | NCCc1c[nH]cn1 | 0.08 | 0.1
3 | NCCc1c[nH]c2ccc(O)cc12 | 0.021 | 0.007
4 | NCCc1ccc(O)c(O)c1 | 0.037 | 0.011
5 | N[C@H](Cc1c[nH]c2ccccc12)C(=O)O | 0.002 | 0.003
6 | Nc1ccc(C[C@H](N)C(=O)O)cc1 | 0.97 | 0.09
7 | N[C@@H](Cc1ccc(O)c(O)c1)C(=O)O | 0.09 | 0.004
8 | N[C@H](Cc1c[nH]cn1)C(=O)O | 0.012 | 0.09
9 | NCCN1CCNCC1 | 0.09 | 0.076
10 | NCc1ccccn1 | 0.1 | 0.081
11 | NCCN1CCOCC1 | 0.1 | 1.15
12 | N[C@H](Cc1ccc(O)c(O)c1)C(=O)O | 0.43 | 0.89
13 | CNC[C@@H](O)c1ccc(O)c(O)c1 | 0.68 | 0.074
14 | N[C@@H](Cc1ccc(O)cc1)C(=O)O | 0.001 | 0.052
15 | NCCc1ccccn1 | 0.33 | 0.34
16 | N[C@@H](Cc1c[nH]c2ccccc12)C(=O)O | 0.007 | 0.023
17 | N[C@@H](Cc1c[nH]cn1)C(=O)O | 0.11 | 0.071
